pKi: −log10 of the molar value.
Columns and labels:
[1] = target: T1, 5-hydroxytryptamine receptor 6 (Homo sapiens, UniProt P50406); assay: Antagonist activity against cAMP accumulation in C6 cells expressing 5-hydroxytryptamine 6 receptor; assay type: functional, cell-based; details: Rattus norvegicus, filed as antagonist
How it was run: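 C6 cells detached with trypsin 2 h before assay, seeded ~50 000 cells/well. Compounds added with or without forskolin for 30 min. Data are means of at least three separate experiments.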

[2] = target: T1, 5-hydroxytryptamine receptor 6; assay: Inhibition of [3H]LSD binding to human 5-hydroxytryptamine 6 receptor expressed in HEK293 cells; assay type: cell-based
How it was run: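 Bound ligand collected on polyethylenimine-pretreated glass fiber filters, washed with 50 mM Tris Cl pH 7.4, counted by liquid scintillation. Nonspecific binding defined with 100 µM serotonin. Competition data fitted by LIGAND; triplicate determinations per point.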

[3] = target: T1, 5-hydroxytryptamine receptor 6; assay: Agonist activity against cAMP accumulation in C6 cells expressing 5-hydroxytryptamine 6 receptor; assay type: functional, cell-based; details: Rattus norvegicus, filed as agonist
[4] = target: T1, 5-hydroxytryptamine receptor 6; assay: Partial agonist activity against cAMP accumulation in C6 cells expressing 5-hydroxytryptamine 6 receptor; assay type: functional, cell-based; details: Rattus norvegicus, filed as partial agonist
[5] = target: T1, 5-hydroxytryptamine receptor 6; assay: Binding affinity for human 5-hydroxytryptamine 6 receptor

T1 sequence (P50406 whole entry): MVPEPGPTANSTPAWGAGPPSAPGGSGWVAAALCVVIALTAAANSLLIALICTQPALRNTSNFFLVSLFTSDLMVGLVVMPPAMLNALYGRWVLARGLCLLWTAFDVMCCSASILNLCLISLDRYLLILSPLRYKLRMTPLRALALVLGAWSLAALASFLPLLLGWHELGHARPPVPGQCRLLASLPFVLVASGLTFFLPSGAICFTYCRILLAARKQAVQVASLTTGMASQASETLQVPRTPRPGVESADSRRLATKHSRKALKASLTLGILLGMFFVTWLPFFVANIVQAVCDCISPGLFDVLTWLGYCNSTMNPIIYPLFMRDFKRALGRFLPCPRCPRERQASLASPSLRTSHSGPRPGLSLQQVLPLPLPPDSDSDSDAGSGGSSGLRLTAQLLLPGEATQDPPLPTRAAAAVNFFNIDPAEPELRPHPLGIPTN

Compound	Activity [1]	pKi [2]	further results
CN1CCC(c2c[nH]c3ccc(NS(=O)(=O)c4cccc5ccccc45)cc23)CC1	Antagonist	–	–
Cc1cc2cc(NS(=O)(=O)c3c(Cl)nc4sccn34)ccc2n1CCN(C)C	Antagonist	7.13	–
CCN(CC)CCCc1c[nH]c2ccc(NS(=O)(=O)c3ccc4ccccc4c3)cc12	Antagonist	6.79	–
O=S(=O)(Nc1ccc2c(ccn2CCCN2CCCCC2)c1)c1c(Cl)nc2sccn12	–	< 6.00	–
CN(C)C(=O)C(=O)c1c[nH]c2ccc(NS(=O)(=O)c3c(Cl)nc4sccn34)cc12	Antagonist	–	–
CCN(CC)CCn1ccc2cc(NS(=O)(=O)c3ccc4ccccc4c3)ccc21	Antagonist	6.85	–
CCN(CC)CCc1c[nH]c2ccc(NS(=O)(=O)c3ccc(-c4ccccc4)cc3)cc12	–	–	Activity [3]: Agonist
O=S(=O)(Nc1ccc2[nH]cc(CCN3CCCC3)c2c1)c1ccc2ccccc2c1	–	8.37	Activity [4]: Partial agonist
CCN(CC)CCc1c[nH]c2ccc(NS(=O)(=O)c3ccc4ccccc4c3)cc12	–	7.39	–
Cc1c(S(=O)(=O)Nc2cccc3c2cc(C)n3CCN(C)C)sc2ccc(Cl)cc12	Antagonist	7.24	–
CN1CCN(C2Cc3ccccc3Sc3ccc(Cl)cc32)CC1 (centres undefined) [CLOROTEPINE]	–	–	pKi [5]: > 7.30
O=S(=O)(Nc1ccc2c(ccn2CCN2CCCCC2)c1)c1c(Cl)nc2sccn12	Antagonist	7.50	–
CN(C)CCn1ccc2c(NS(=O)(=O)c3cccc4ccccc34)cccc21	Antagonist	7.19	–
CN(C)CCn1ccc2cc(NS(=O)(=O)Cc3ccccc3)ccc21	–	< 6.00	–
Cc1cc2cc(NS(=O)(=O)c3ccc4ccccc4c3)ccc2n1CCN(C)C	Antagonist	7.07	–
CN(C)CCn1ccc2cc(NS(=O)(=O)c3ccc4ccccc4c3)ccc21	Antagonist	7.24	–
COc1ccc(Br)cc1S(=O)(=O)N1CCC(N2C(=O)OCc3cccc(C)c32)CC1	–	< 6.00	–
O=S(=O)(Nc1ccc2[nH]cc(CCN3CCCC3)c2c1)c1cccc2ccccc12	Antagonist	8.35	–
CC(C)C[C@H]1C(=O)N2CCC[C@H]2[C@]2(O)O[C@](NC(=O)[C@@H]3C=C4c5cccc6[nH]c(Br)c(c56)C[C@H]4N(C)C3)(C(C)C)C(=O)N12 [BROMOCRIPTINE]	–	–	pKi [5]: > 7.30
Cc1cccc2c1N(C1CCN(S(=O)(=O)c3cccc4c(N(C)C)cccc34)CC1)C(=O)OC2	Antagonist	6.47	–
CN1CCN(C2=Nc3ccccc3Oc3ccc(Cl)cc32)CC1 [LOXAPINE]	–	–	pKi [5]: > 7.30
CN(C)CCc1c[nH]c2ccc(NS(=O)(=O)c3c(Cl)nc4sccn34)cc12	–	–	Activity [4]: Partial agonist
O=C1OCc2ccccc2N1C1CCN(S(=O)(=O)c2cccc3cccnc23)CC1	Antagonist	–	–

Compound	Activity [1]	pKi [2]	further results
CN(C)CCn1ccc2cc(NS(=O)(=O)c3c(Cl)nc4sccn34)ccc21	Antagonist	–	–
CCN(CC)C(=O)C(=O)c1c[nH]c2ccc(NS(=O)(=O)c3cccc4ccccc34)cc12	–	< 6.00	–
CN(C)CCn1ccc2c(NS(=O)(=O)c3ccc4ccccc4c3)cccc21	Antagonist	7.83	–
CCN(CC)CCc1c[nH]c2ccc(NS(=O)(=O)c3cccc4c(Cl)cccc34)cc12	–	8.48	Activity [4]: Partial agonist
CCN(CC)C(=O)C(=O)c1c[nH]c2ccc(NS(=O)(=O)c3cccc4cccnc34)cc12	–	< 6.00	–
Cc1cccc2c1N(C1CCN(S(=O)(=O)c3cccc4cccnc34)CC1)C(=O)OC2	Antagonist	–	–
O=S(=O)(Nc1ccc2[nH]cc(CCN3CCOCC3)c2c1)c1ccc2ccccc2c1	Antagonist	6.88	–
Cc1cccc2c1N(C1CCN(S(=O)(=O)c3csc4ccccc34)CC1)C(=O)OC2	Antagonist	6.90	–
Cc1c(S(=O)(=O)Nc2ccc3[nH]cc(C(=O)C(=O)N(C)C)c3c2)sc2ccc(Cl)cc12	–	< 6.00	–
O=S(=O)(Nc1ccc2ccn(CCN3CCCC3)c2c1)c1cccc2ccccc12	Antagonist	7.73	–
CN(C)CCc1c[nH]c2ccc(NS(=O)(=O)c3cccc4ccccc34)cc12	–	9.10	Activity [4]: Partial agonist
Cc1c(S(=O)(=O)Nc2ccc3ccn(CCN4CCCC4)c3c2)sc2ccc(Cl)cc12	Antagonist	6.96	–
CCN(CC)C(=O)C(=O)c1c[nH]c2ccc(NS(=O)(=O)c3c(Cl)nc4sccn34)cc12	Antagonist	–	–
O=S(=O)(CCc1cccc2ccccc12)Nc1ccc2ccn(CCN3CCCC3)c2c1	Antagonist	6.71	–
O=C1OCc2ccccc2N1C1CCN(S(=O)(=O)c2cccc3ccccc23)CC1	Antagonist	–	–
Cc1c(S(=O)(=O)Nc2ccc3[nH]cc(CN(C)C)c3c2)sc2ccc(Cl)cc12	Antagonist	8.28	–
O=S(=O)(Nc1ccc2ccn(CCN3CCCC3)c2c1)c1c(Cl)nc2sccn12	Antagonist	7.28	–
CCCN(CCC)CCc1c[nH]c2ccc(NS(=O)(=O)c3sc4ccc(Cl)cc4c3C)cc12	–	9.30	Activity [4]: Partial agonist
CCCCN(CCCC)CCc1c[nH]c2ccc(NS(=O)(=O)c3cccc4ccccc34)cc12	Antagonist	8.14	–
CN(C)CCc1c[nH]c2ccc(NS(=O)(=O)c3ccc(-c4ccccc4)cc3)cc12	–	9.40	Activity [3]: Agonist
Cc1cc2cc(NS(=O)(=O)c3cccc4ccccc34)ccc2n1CCN(C)C	Antagonist	6.91	–
CN(C)CCn1ccc2ccc(NS(=O)(=O)c3ccc4ccccc4c3)cc21	Antagonist	–	–
O=S(=O)(Nc1ccc2ccn(CCN3CCCC3)c2c1)c1ccc2ccccc2c1	Antagonist	7.00	–

Compound	Activity [1]	pKi [2]	further results
CNc1cc(NS(=O)(=O)c2ccc(N)cc2)cc(NC)n1	–	7.83	–
OCCN1CCN(CCCN2c3ccccc3Sc3ccc(C(F)(F)F)cc32)CC1 [FLUPHENAZINE]	–	–	pKi [5]: > 7.30
CCc1[nH]c2ccc(OC)cc2c1CCN(C)C	–	–	pKi [5]: > 7.30
Cc1c(S(=O)(=O)Nc2ccc3ccn(CCN(C)C)c3c2)sc2ccc(Cl)cc12	–	–	Activity [4]: Partial agonist
CN1CC=C(c2cn(S(=O)(=O)c3cccc4ccccc34)c3ccc(F)cc23)CC1	–	–	pKi [5]: > 7.30
CNc1cc(NS(=O)(=O)c2ccc(N)cc2)nc(NC)n1	–	7.35	–
CCN(CC)CCn1ccc2cc(NS(=O)(=O)c3cccc4ccccc34)ccc21	Antagonist	6.93	–
O=S(=O)(Nc1ccc2c(ccn2CCN2CCCC2)c1)c1c(Cl)nc2sccn12	Antagonist	8.01	–
CCN(CC)CCc1c[nH]c2ccc(NS(=O)(=O)c3sc4ccc(Cl)cc4c3C)cc12	–	9.52	Activity [3]: Agonist
CCN(CC)CCc1c[nH]c2ccc(NS(=O)(=O)c3cc(Cl)cc(Cl)c3)cc12	–	–	Activity [4]: Partial agonist
CCCN(CCC)CCc1c[nH]c2ccc(NS(=O)(=O)c3ccc4ccccc4c3)cc12	–	8.41	Activity [4]: Partial agonist
Cc1c(S(=O)(=O)Nc2ccc3cc(C)n(CCN(C)C)c3c2)sc2ccc(Cl)cc12	–	< 6.00	–
Cc1c(S(=O)(=O)Nc2ccc3[nH]cc(C4CCN(C)CC4)c3c2)sc2ccc(Cl)cc12	Antagonist	9.00	–
COc1ccc2c(c1)c(CCN(C)C)cn2S(=O)(=O)c1ccccc1	–	–	pKi [5]: > 7.30
Cc1c(S(=O)(=O)Nc2ccc3[nH]cc(CCN4CCCC4)c3c2)sc2ccc(Cl)cc12	–	8.40	Activity [4]: Partial agonist
Cc1c(S(=O)(=O)Nc2ccc3[nH]cc(CCN(C)C)c3c2)sc2ccc(Cl)cc12	–	10.00	Activity [3]: Agonist
COc1ccc(OC)c(S(=O)(=O)N2CCC(N3C(=O)OCc4cccc(C)c43)CC2)c1	Antagonist	6.88	–
CCN(CC)CCn1ccc2cc(NS(=O)(=O)c3c(Cl)nc4sccn34)ccc21	Antagonist	7.01	–
O=S(=O)(Nc1ccc2[nH]cc(CCN3CCOCC3)c2c1)c1cccc2ccccc12	Antagonist	6.79	–
CN1CCC(c2c[nH]c3ccc(NS(=O)(=O)c4cccc5c(Cl)cccc45)cc23)CC1	Antagonist	8.02	–
O=C1OCc2ccccc2N1C1CCN(S(=O)(=O)c2csc3ccccc23)CC1	Antagonist	6.90	–
Cc1c(S(=O)(=O)Nc2ccc3[nH]cc(CCN4CCOCC4)c3c2)sc2ccc(Cl)cc12	Antagonist	7.82	–
CN(C)CCc1c[nH]c2ccc(NS(=O)(=O)c3ccc4c(Cl)cccc4c3)cc12	Antagonist	9.70	–

From ChEMBL document CHEMBL1145196, “Medicinal chemistry driven approaches toward novel and selective serotonin 5-HT6 receptor ligands” (J Med Chem, 2005)
